E-selectin induc – induces E-selectin expression in human endothelial cells | P16581 | HUVEC E-selectin immunofluorescence imaging; normalized: neutral wells 0, TNF-alpha wells 100 | activation, % at 7.58 µM | 0.37% of 260,000 active | AID 686992;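 active = mean E-selectin-positive cell signal at least 10% of the positive control, reached in at least 60% of replicates, without over 20% cell loss; inconclusive = no rule given, readout overlaps actives, possibly toxicity-flagged; inactive = the rest, including those meeting only one limit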
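Read-out basis: % PE-positive cells; Test system: HUVEC primary endothelial cells; Technique: immunofluorescence imaging; Dosing: single-point compound dose.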
RAD52 inh – inhibitors of human RAD52 DNA annealing. recombinant RAD52 DNA annealing, FRET fluorescence. inhibition, % at 18.7 µM. 0.46% of 360,000 active. AID 651710;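 active = every replicate showing at least 50% inhibition; inconclusive = mean inhibition at least 50% but not in every replicate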
Target sequence (P43351 whole entry, looked up): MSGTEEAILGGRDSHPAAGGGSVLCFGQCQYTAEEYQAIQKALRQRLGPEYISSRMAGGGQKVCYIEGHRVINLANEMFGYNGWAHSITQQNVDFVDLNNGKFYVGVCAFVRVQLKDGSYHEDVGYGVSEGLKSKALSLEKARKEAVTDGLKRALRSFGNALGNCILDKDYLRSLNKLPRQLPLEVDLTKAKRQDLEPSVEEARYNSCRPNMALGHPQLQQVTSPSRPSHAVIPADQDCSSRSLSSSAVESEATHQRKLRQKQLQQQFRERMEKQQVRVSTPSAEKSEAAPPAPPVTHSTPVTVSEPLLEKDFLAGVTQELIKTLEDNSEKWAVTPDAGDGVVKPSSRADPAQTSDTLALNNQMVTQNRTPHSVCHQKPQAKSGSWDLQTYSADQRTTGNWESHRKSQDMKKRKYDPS
Ecoli rRNA inh – inhibits bacterial ribosomal RNA function over humanized ribosomes. E. coli WT GFP vs humanized-ribosome RFP mutants, fluorescence, 24 h; active compounds read low; DMSO median 0, no signal -100. GFP signal change (wild-type ribosome), % (concentration not given with the values). 1.6% of 350,000 active;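 active = significant combined selectivity score with lowered wild-type GFP, culture density cut under 30%, mutant RFP and density less affected; inactive = any of these conditions unmet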
PglD inh – blocks C. jejuni PglD acetyltransferase activity; purified PglD enzyme, DTNB colorimetric CoA detection; inhibition, % at 12.5 µM; 0.098% of 360,000 active; in the data active = inhibition above about 16%, passing the limit was not always enough; inconclusive = no clear call, values can overlap the other calls
Xi reactivation – X-chromosome reactivation activator | XiGFP mouse fibroblasts, % GFP-positive cells imaging, 3 d; cells co-treated with 5-aza-dC sensitizer; scaled so ellipticine positive control = 100% | activation, % at 7.58 µM | 0.055% of 360,000 active;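 active = mean normalized replicate activation at least 10% and every replicate at or above 10%; inconclusive = only one of the two criteria met; inactive = mean below 10% and not all replicates reach 10%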;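 note: 0% = median of on-plate neutral control wells and 100% = ellipticine 6 µM median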
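System: SV40-immortalized XiGFP fibroblast cells, line 68-5-11 / Incubation: 3-day compound exposure, then 15 min fixation at room temperature / Compound: single concentration per compound, delivered by pin transfer / Buffer or medium: DMEM plus 5-aza-dC sensitizer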
RAD54 branch – inhibitors of human RAD54 branch migration; RAD54 Holliday junction branch migration, FAM/BHQ fluorescence; AID 602329; 0.14% of 360,000 active; inhibition, % at 10.4 µM; Q92698;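 active = mean normalized replicate activity at least 40 and at least half of replicates scoring 40 or more; inconclusive = only one of the two criteria met; inactive = mean below 40 and under half of replicates reaching 40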;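 note: 0% = median of neutral control wells and 100% = median of positive control wells; inhibitors cause a drop in the FAM fluorescence signal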
DNA binding – binds DNA, flagging false Rad54 inhibitor hits; shares compounds with RAD54 branch; Acridine orange-DNA displacement, fluorescence polarization, 20 min; AC50, µM (series often up to 35 µM), without a hit: top-dose activity change, negative = DNA binding; 8% of 460 active; AID 651673;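 active = signal drop giving an AC50 within twice the top valid tested concentration of each sample, actives reach about 35 µM in these data; inactive = activity opposite to expected, plus the rest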;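 note: polarization loss reports compound binding to salmon sperm DNA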
* marks the source's active call; other numbers are inactive results; u = inconclusive; x = not tested or not shown. Only some compounds are listed: those with a hit (about 2% of all), similar ones and a draw of the others.

SMILES	E-selectin induc	RAD52 inh	Ecoli rRNA inh	PglD inh	Xi reactivation	RAD54 branch	others
CSc1nc(SCC(N)=O)c2c3c(sc2n1)CN(C)CC3	x	x	x	7	x	59*	DNA binding=3%
C[C@@H]1CCCCO[C@@H](CN(C)C(=O)NC2CCCCC2)[C@H](C)CN([C@H](C)CO)C(=O)c2cc(NS(=O)(=O)c3ccc(F)cc3)ccc2O1	x	20	0	0	0	2
C[C@@H]1CN([C@H](C)CO)C(=O)c2cccc(NC(=O)Nc3ccc(F)cc3)c2O[C@@H]1CN(C)C(=O)NC1CCCCC1	-8	4	5	4	0	-2
CCCC#Cc1ccc2c(c1)O[C@@H](CN(C)C(=O)c1ccccc1)[C@@H](C)CN([C@@H](C)CO)S2(=O)=O	0	28	-3	2	-1	-3
O=[N+]([O-])c1ccc(COc2ccccc2CN2CCCCC2)cc1	0	1	-7	-5	0	1
CCN(Cc1ccccc1)C(=O)c1cc(-c2ccc(OC)c(OC)c2)nc2ccccc12	0	-7	-8	10	0	-7
COc1cc(/C=N/NC(=O)c2cc(-c3cccn3C)n[nH]2)cc(OC)c1OC	x	x	x	0	x	-5
Cc1ccnc(SCC(=O)Nc2sc3c(c2C#N)CCC(C(C)(C)C)C3)n1 (stereo unspecified)	x	x	x	1	x	u	DNA binding=-12%
Cc1ccc(S(=O)(=O)Nc2ccc3c(c2)C(=O)N([C@@H](C)CO)C[C@H](C)[C@H](CN(C)C(=O)CCC(F)(F)F)OCCCC[C@H](C)O3)cc1	x	-13	1	0	0	7
OCCNc1nc(Nc2ccc(O)cc2)nc2ccccc12	0	48	0	-6	0	52*	DNA binding=8%
CC(C)CSc1ncc(-c2cccc(C(F)(F)F)c2)cn1	x	x	x	-7	x	u	DNA binding=-13%
CN(C)CCCNc1nc(-c2ccc(Cl)cc2)nc2ccccc12	1	50*	1	-1	0	71*	DNA binding=-18%
CCOC(=O)N1CCN(S(=O)(=O)c2ccc(C(=O)Nc3sc4c(c3C(=O)OC)CCN(C)C4)cc2)CC1	0	-77	-15*	0	0	u	DNA binding=-7%
O=C1CCCC2=C1[C@@]1(O[C@H]3C=CC=CN23)C(=O)N(c2ccccc2)c2ccccc21	0	-3	-1	x	0	x
Cc1ccc(-c2nc3c(c(=O)c4ccccc4n3C)c(=O)n2Cc2ccco2)cc1	x	-29	-28	9	0	8
O=C(c1ccccc1)N1CCN(CC(O)Cn2ccc3ccccc32)CC1 (stereo unspecified)	0	-13	0	x	0	x
Cc1ccc(NC(=S)NNC(=O)C2CC2c2ccc(C)cc2)cc1 (stereo unspecified)	-2	x	x	7	x	-5
O=C(COC(=O)C1CCN(C(=O)c2ccc(Cl)cc2)CC1)Nc1ccccc1F	x	-11	-17*	-2	0	3
Cc1ccc(-n2ncc3c(SCc4ccccn4)ncnc32)c(C)c1	x	-7	-16*	x	0	x
Cc1cc(C(C)(C)C)oc1C(=O)N(CC(=O)NC1CCCC1)Cc1ccccc1	x	x	x	-3	x	2
C/C=C/c1ccc([C@H]2[C@H](CO)N3CCCCN(S(=O)(=O)c4ccc(OC)cc4)C[C@@H]23)cc1	0	31	-39	2	0	-8
COc1ccc(Cl)cc1NC(=O)c1c(-c2ccccc2)noc1C	x	x	x	6	x	10
COc1ccc(Nc2nc(N3CCCCC3)nc3ccccc23)c(OC)c1	x	x	x	7	x	55*	DNA binding=9%
C=CC(=O)Nc1ccc(N(C)c2ccnc(Nc3ccc(N4CCN(C)CC4)cc3)n2)cc1	x	100*	1	4	1	75*	DNA binding=4%
O=C(C[C@H]1CC[C@@H]2[C@H](COC[C@H](O)CN2S(=O)(=O)c2cccc(Cl)c2)O1)NCCCN1CCOCC1	0	-6	1	2	0	10
SMILES	E-selectin induc	RAD52 inh	Ecoli rRNA inh	PglD inh	Xi reactivation	RAD54 branch	others
O=C(CSc1ccncc1)Nc1ccc2ccccc2c1	19	-22	-31*	x	0	x
Cc1ccc2nc(C)cc(Nc3ccc4c(c3)OCCO4)c2c1	x	x	x	x	x	60*	DNA binding=-9%
Cc1cc(Nc2ccc3c(c2)OCCO3)c2cccc(C)c2n1	x	x	x	-2	0	65*	DNA binding=9%
O=C1OC(c2ccccc2)c2ccccc21 (stereo unspecified)	x	-5	1	x	0	x
O=C(C[C@@H]1CC[C@@H]2[C@H](COC[C@@H](O)CN2C(=O)c2ccccc2F)O1)N1CCN(c2ccccc2)CC1	0	-33	3	3	0	0
CCN(CC)CCNC(=O)c1cc2c(=O)n(C)c3ccccc3c2s1	1	31	-2	-4	0	62*	DNA binding=-14%
OCCN1CCN(c2ncnc3sc(-c4ccccc4)cc23)CC1	x	42	-38	-1	0	u	DNA binding=-21%
COc1ccc(Cl)cc1/C=N/NC(=O)c1c(-c2ccccc2)noc1C	x	-6	-17*	-2	0	7
Cc1ccc2nc3c(c(N)c2c1)CCN3c1ccccc1	x	x	x	2	x	53*	DNA binding=-13%
COc1cc(N)c(Cl)cc1C(=O)OCC(=O)NCc1cccs1	73*	-1	-8	3	0	-5
Cn1c(NCCN2CCCC2)nc2cc(-c3ccsc3)sc2c1=O	0	-18	x	1	0	58*	DNA binding=-3%
CO[C@@H]1CN(C)C(=O)c2ccc(NS(=O)(=O)c3ccccc3)cc2OC[C@H](C)NC[C@@H]1C	0	-9	5	0	0	-12
c1ccc(-c2nc(NCCCn3ccnc3)c3oc4ccccc4c3n2)cc1	x	50	-60	0	x	u	DNA binding=-15%
NC1CCN(c2c(F)cc3c(=O)c(C(=O)O)cn(C4CC4)c3c2Cl)C1 (stereo unspecified)	x	-10	-57	8	0	u	DNA binding=8%
OCCNc1nc(Nc2ccc(Cl)cc2)nc(N2CCCC2)n1	1	-12	-3	-2	0	0
O=C(NCCc1ccccc1)C(=O)c1c[nH]c2ccccc12	x	6	-8	4	0	2
CC(C)NC(=O)Nc1ccc2c(c1)C(=O)N([C@H](C)CO)C[C@H](C)[C@@H](CN(C)CC1CCCCC1)OCCCC[C@H](C)O2	0	30	1	-2	0	3
COc1cc2sc3cc(NCC[C@@H]4CCCN4C)ccc3c(=O)c2cc1OC	x	3	-12	-1	0	76*	DNA binding=-22%
Cc1ccc(NCCCn2cnc3c(OCc4ccccc4)ncnc32)cc1C	0	-6	-21*	-8	0	5
OCCN1CCN(c2nc(-c3ccccc3O)nc3ccccc23)CC1	x	30	-45	-2	0	73*	DNA binding=5%
